Results: ChEMBL document CHEMBL4376814, “Novel cyclin-dependent kinase 9 (CDK9) inhibitor with suppression of cancer stemness activity against non-small-cell lung cancer” (Eur J Med Chem, 2019)
Activity calls are given as the source filed them. The rule behind the calls is not given here.

Legend:
MCF7 = experiment: Antiproliferative activity against human MCF7 cells assessed as inhibition of cell viability at 500 nM after 72 hrs by CCK-8 assay relative to control; format: functional; conditions: MCF7, 72 h
Summary of the method: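 Single-concentration viability screen using CCK-8. Cells were seeded at 3000/well and treated for 72 h. A450 read after 1-4 h with reagent. Percent inhibition calculated against untreated control and blank wells as (Ac−As)/(Ac−Ab)×100%.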

Hep 3B2 = experiment: Antiproliferative activity against human Hep3B cells assessed as inhibition of cell viability after 72 hrs by CCK-8 assay; format: functional, cell-based
Summary of the method: (§1)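 Cells kept at 37 °C, 5% CO2 in DMEM or RPMI-1640 with 10% FBS and 1% penicillin/streptomycin, then seeded at 3000 cells/well (adherent) or 10,000 cells/well (suspension). Exposed to a range of concentrations for 72 h. CCK-8 added for 1-4 h before reading A450. […] Three independent experiments.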

CCRF-CEM = experiment: Antiproliferative activity against human CCRF-CEM cells assessed as inhibition of cell viability after 72 hrs by CCK-8 assay; format: functional, cell-based; summary of the method: as §1
A549 = experiment: Induction of apoptosis in human A549 cells assessed as necrotic cells at 1 uM after 48 hrs by AnnexinV-FITC/PI staining-based flow cytometric analysis (reference value: 0.664%); format: functional
NCI-H1299 [1] = experiment: Induction of apoptosis in human H1299 cells assessed as early apoptotic cells at 0.25 uM after 48 hrs by AnnexinV-FITC/PI staining-based flow cytometric analysis (reference value: 0.248%); format: functional
NCI-H1299 [2] = experiment: Downregulation of SOX2 in human H1299 cells at 0.25 to 1 uM by Western blot analysis; format: functional, cell-based
[3] = molecular target: Calcium/calmodulin-dependent protein kinase type 1 (Homo sapiens) (UniProt Q14012); experiment: Inhibition of recombinant human CaMK1 (2 to end residues) at 1 uM using calmodulin as substrate measured after 40 mins in presence of [gamma33P]ATP by scintillation counting method relative to control
[4] = molecular target: Maternal embryonic leucine zipper kinase (Homo sapiens) (UniProt Q14680); experiment: Inhibition of recombinant human MELK (1 to 340 residues) at 1 uM using KKLNRTLSFAEPG as substrate measured after 40 mins in presence of [gamma33P]ATP by scintillation counting method relative to control
[5] = system: Hepatocyte growth factor receptor (Homo sapiens), P08581 [D1228N]; experiment: Inhibition of recombinant human MET A1209G/V1290L/D1246N mutant (974 to end residues) at 1 uM using KKKGQEEEYVFIE as substrate measured after 40 mins in presence of [gamma33P]ATP by scintillation counting method relative to control
[6] = molecular target: Ribosomal protein S6 kinase alpha-5 (Homo sapiens) (UniProt O75582); experiment: Inhibition of recombinant human MSK1 (2 to end residues) at 1 uM using GRPRTSSFAEGKK as substrate measured after 40 mins in presence of [gamma33P]ATP by scintillation counting method relative to control
[7] = molecular target: Protein kinase C gamma type (Homo sapiens) (UniProt P05129); experiment: Inhibition of recombinant full-length human PKCgamma at 1 uM using histone H1 as substrate measured after 40 mins in presence of [gamma33P]ATP by scintillation counting method relative to control
[8] = molecular target: Death-associated protein kinase 1 (Homo sapiens) (UniProt P53355); experiment: Inhibition of recombinant human DAPK1 (1 to 296 residues) at 1 uM using KKLNRTLSFAEPG as substrate measured after 40 mins in presence of [gamma33P]ATP by scintillation counting method relative to control
[9] = molecular target: Serine/threonine-protein kinase DCLK2 (Homo sapiens) (UniProt Q8N568); experiment: Inhibition of recombinant human DCAMKL2 (376 to end residues) at 1 uM using KKLNRTLSFAEPG as substrate measured after 40 mins in presence of [gamma33P]ATP by scintillation counting method relative to control
Summary of the method: (§2)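 Single-point inhibition at 1 µM was measured in the Eurofins KinaseProfiler panel. Values are the mean of two independent experiments.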

[10] = molecular target: Serine/threonine-protein kinase 17B (Homo sapiens) (UniProt O94768); experiment: Inhibition of recombinant full-length human DRAK2 at 1 uM using KKRPQRRYSNVF as substrate measured after 120 mins in presence of [gamma33P]ATP by scintillation counting method relative to control
[11] = molecular target: Fibroblast growth factor receptor 3 (Homo sapiens) (UniProt P22607); experiment: Inhibition of recombinant human FGFR3 (447 to 761 residues) at 1 uM using poly(Glu, Tyr) 4:1 as substrate measured after 40 mins in presence of [gamma33P]ATP by scintillation counting method relative to control
[12] = molecular target: Tyrosine-protein kinase FRK (Homo sapiens) (UniProt P42685); experiment: Inhibition of human PTK5 (218 to end residues) at 1 uM using GGEEEEYFELVKKKK as substrate measured after 40 mins in presence of [gamma33P]ATP by scintillation counting method relative to control
Summary of the method: (§3)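 Percent inhibition of kinase activity at a single compound concentration, measured by the outsourced Eurofins KinaseProfiler panel. Values are the mean of two independent experiments.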

[13] = system: Glycogen synthase kinase-3 alpha (Homo sapiens), P49840 [UNDEFINED MUTATION]; experiment: Inhibition of recombinant full-length human GSK3alpha (2 to end residues) S449A mutant at 1 uM using phospho GS2 peptide as substrate measured after 40 mins in presence of [gamma33P]ATP by scintillation counting method relative to control
[14] = molecular target: Serine/threonine-protein kinase haspin (Homo sapiens) (UniProt Q8TF76); experiment: Inhibition of recombinant human haspin (471 to end residues) at 1 uM using RARTLSFAEPG as substrate measured after 40 mins in presence of [gamma33P]ATP by scintillation counting method relative to control; summary of the method: as §2
[15] = molecular target: Insulin-like growth factor 1 receptor (Homo sapiens) (UniProt P08069); experiment: Inhibition of recombinant human activated IGF1R (959 to end residues) at 1 uM using KKKSPGEYVNIEFG as substrate measured after 40 mins in presence of [gamma33P]ATP by scintillation counting method relative to control
[16] = molecular target: Tyrosine-protein kinase Srms (Homo sapiens) (UniProt Q9H3Y6); experiment: Inhibition of human SRMS at 1 uM by radiometric method relative to control; summary of the method: as §3
[17] = molecular target: Mitogen-activated protein kinase kinase kinase 7 (Homo sapiens) (UniProt O43318); experiment: Inhibition of human TAK1 (1 to 303 residues) at 1 uM using casein as substrate measured after 40 mins in presence of [gamma33P]ATP by scintillation counting method relative to control; summary of the method: as §3
[18] = molecular target: Tribbles homolog 2 (Homo sapiens) (UniProt Q92519); experiment: Inhibition of recombinant full-length human TRB2 at 1 uM using RRRFRPASPLRGPPK as substrate measured after 120 mins in presence of [gamma33P]ATP by scintillation counting method relative to control
[19] = molecular target: Serine/threonine-protein kinase ULK1 (Homo sapiens) (UniProt O75385); experiment: Inhibition of human ULK1 (1 to 314 residues) at 1 uM using casein as substrate measured after 40 mins in presence of [gamma33P]ATP by scintillation counting method relative to control
Serine/threonine-protein kinase ULK1 (Homo sapiens), sequence (O75385 whole entry, the tested form may be a part): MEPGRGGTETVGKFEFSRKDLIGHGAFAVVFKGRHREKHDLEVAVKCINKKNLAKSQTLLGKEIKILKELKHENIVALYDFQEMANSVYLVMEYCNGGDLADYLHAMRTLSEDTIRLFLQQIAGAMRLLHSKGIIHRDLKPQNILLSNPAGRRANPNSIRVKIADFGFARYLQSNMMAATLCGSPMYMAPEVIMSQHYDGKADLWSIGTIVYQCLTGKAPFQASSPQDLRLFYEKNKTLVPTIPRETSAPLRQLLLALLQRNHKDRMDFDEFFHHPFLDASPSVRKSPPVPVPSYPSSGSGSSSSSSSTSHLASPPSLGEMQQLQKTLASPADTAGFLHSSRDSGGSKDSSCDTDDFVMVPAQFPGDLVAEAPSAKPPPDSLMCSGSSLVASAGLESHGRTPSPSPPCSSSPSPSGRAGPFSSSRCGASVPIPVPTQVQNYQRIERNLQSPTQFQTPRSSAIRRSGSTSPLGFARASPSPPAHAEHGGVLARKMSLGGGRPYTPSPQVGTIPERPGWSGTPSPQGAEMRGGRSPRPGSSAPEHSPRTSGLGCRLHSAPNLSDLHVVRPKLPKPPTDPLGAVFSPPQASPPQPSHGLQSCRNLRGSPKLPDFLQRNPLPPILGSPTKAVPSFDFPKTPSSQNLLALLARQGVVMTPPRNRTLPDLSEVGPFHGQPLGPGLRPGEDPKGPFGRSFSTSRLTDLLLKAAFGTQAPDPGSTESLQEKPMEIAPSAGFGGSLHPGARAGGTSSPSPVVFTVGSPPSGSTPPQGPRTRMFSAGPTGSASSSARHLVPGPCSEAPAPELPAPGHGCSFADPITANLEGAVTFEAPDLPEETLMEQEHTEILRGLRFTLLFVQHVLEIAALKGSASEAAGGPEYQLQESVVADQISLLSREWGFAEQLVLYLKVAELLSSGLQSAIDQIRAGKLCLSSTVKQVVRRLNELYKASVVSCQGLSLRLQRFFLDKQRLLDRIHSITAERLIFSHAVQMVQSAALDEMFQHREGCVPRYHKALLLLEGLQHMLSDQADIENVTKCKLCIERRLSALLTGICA

Tyrosine-protein kinase Srms (Homo sapiens), sequence (Q9H3Y6 whole entry, the tested form may be a part): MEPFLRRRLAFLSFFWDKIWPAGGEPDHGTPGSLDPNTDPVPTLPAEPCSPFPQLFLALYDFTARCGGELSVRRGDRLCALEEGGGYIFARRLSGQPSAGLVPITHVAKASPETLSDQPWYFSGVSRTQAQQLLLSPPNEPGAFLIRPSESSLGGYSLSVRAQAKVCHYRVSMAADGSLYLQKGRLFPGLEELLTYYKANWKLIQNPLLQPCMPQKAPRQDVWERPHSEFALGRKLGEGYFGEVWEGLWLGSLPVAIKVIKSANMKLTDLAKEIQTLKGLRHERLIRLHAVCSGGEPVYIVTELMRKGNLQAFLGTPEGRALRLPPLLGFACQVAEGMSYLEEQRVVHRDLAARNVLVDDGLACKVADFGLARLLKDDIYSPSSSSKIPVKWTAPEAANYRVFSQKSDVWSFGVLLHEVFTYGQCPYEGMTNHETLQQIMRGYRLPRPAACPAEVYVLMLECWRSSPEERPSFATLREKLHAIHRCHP
Hepatocyte growth factor receptor (Homo sapiens), P08581 [D1228N], sequence (P08581 whole entry D1228N): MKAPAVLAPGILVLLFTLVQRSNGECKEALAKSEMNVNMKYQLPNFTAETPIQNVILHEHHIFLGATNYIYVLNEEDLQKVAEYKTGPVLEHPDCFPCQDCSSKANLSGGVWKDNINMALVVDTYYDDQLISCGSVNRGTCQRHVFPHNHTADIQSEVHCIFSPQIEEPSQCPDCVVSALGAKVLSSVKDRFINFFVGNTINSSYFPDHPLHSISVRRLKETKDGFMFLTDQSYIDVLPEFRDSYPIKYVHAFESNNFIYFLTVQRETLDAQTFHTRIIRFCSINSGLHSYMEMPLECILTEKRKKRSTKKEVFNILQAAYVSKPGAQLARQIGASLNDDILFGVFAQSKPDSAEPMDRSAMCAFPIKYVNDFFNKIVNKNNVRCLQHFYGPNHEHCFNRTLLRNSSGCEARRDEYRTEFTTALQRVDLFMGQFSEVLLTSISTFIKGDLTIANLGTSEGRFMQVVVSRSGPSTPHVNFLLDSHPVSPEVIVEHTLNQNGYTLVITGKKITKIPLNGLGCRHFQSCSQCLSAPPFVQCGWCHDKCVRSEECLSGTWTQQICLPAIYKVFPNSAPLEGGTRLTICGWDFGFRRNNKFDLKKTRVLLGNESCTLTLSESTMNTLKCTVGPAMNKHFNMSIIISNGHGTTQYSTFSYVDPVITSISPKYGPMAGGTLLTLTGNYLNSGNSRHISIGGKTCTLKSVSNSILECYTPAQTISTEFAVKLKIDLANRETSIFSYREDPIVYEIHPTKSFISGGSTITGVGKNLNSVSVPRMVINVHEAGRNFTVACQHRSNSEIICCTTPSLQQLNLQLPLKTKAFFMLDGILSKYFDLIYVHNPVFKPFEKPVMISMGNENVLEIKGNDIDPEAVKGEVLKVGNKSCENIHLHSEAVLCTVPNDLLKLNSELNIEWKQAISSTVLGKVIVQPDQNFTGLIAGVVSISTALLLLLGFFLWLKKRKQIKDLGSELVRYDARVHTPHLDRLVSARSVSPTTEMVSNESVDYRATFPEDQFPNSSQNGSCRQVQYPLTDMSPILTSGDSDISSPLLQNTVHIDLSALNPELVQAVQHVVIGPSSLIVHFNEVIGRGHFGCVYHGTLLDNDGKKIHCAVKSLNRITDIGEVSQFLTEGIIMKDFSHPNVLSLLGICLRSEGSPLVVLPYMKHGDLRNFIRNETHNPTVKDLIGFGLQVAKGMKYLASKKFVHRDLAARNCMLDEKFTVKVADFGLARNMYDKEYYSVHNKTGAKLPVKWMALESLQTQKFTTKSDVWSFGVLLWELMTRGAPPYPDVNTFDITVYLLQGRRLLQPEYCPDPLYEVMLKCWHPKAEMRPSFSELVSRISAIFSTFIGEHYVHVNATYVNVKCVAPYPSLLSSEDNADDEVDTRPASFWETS
Fibroblast growth factor receptor 3 (Homo sapiens), sequence (P22607 23-806 limits assumed): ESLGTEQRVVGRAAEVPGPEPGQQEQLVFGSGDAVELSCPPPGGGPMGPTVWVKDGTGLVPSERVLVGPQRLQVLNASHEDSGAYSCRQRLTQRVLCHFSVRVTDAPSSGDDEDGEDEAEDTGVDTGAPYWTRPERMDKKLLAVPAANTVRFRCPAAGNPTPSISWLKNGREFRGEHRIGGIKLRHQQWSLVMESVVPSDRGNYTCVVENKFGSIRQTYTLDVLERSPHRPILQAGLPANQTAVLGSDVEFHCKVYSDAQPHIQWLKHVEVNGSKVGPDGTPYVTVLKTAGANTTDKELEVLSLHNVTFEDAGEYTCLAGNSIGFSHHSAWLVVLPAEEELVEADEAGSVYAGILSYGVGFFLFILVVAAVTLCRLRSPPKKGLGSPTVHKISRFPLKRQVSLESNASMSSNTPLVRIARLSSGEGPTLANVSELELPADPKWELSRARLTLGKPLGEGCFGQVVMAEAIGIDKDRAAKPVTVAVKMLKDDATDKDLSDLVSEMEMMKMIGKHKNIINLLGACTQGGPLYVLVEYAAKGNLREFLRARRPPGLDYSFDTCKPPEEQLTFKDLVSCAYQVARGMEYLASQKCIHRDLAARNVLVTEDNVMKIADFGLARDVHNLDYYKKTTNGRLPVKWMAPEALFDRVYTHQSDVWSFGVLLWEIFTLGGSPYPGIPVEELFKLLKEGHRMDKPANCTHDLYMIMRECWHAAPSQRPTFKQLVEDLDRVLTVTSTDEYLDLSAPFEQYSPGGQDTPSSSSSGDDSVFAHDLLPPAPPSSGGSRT
Insulin-like growth factor 1 receptor (Homo sapiens), sequence (P08069 31-736 limits assumed): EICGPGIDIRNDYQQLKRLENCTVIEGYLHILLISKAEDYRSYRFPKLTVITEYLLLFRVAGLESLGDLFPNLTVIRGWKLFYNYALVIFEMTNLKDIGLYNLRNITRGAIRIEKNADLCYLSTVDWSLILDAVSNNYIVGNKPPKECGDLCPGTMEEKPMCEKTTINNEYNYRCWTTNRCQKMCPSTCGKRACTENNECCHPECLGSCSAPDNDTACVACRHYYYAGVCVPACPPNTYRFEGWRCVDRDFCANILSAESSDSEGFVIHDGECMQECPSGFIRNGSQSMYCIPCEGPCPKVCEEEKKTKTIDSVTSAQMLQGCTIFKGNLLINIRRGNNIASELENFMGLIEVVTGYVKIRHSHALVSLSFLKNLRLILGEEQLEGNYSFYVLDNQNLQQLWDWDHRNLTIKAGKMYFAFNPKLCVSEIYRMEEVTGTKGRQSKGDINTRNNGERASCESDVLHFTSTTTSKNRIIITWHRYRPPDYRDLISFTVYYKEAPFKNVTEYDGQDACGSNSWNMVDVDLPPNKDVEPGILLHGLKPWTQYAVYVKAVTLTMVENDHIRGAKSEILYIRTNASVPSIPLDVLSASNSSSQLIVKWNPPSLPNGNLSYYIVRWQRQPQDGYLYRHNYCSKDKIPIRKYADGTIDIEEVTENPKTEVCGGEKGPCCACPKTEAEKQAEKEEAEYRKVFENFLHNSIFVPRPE
Insulin-like growth factor 1 receptor (Homo sapiens), sequence (P08069 741-1367 limits assumed): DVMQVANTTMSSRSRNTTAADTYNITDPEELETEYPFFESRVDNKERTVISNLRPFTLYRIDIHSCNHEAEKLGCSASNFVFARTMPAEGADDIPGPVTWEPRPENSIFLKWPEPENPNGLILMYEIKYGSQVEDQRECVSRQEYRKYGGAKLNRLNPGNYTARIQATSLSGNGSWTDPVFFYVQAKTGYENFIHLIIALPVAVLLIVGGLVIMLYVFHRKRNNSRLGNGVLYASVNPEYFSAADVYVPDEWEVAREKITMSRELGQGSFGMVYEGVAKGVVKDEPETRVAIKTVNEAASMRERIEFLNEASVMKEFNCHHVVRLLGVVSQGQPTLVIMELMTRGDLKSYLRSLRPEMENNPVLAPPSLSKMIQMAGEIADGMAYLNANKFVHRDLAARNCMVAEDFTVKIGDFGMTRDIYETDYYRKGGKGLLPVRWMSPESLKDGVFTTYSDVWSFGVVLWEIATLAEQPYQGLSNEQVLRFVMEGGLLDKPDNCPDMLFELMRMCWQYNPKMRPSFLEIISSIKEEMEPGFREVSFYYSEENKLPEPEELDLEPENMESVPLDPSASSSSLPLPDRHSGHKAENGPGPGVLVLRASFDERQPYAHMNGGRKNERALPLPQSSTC

In the case of `CN(C)C(=O)c1cc2cnc(Nc3ccc(NC(=O)CCCCCCCN=C=S)cc3)nc2n1C1CCCC1`, the inhibition at 0.5 µM (MCF7) is reported as 62%, the IC50 (Hep 3B2) is reported as 5.61 µM and the IC50 (CCRF-CEM) is reported as > 10 µM. The Activity (A549) was 7.76%, the Activity (NCI-H1299 [1]) was 0.432% and the Activity (NCI-H1299 [2]) was “Active”. For the same compound, the inhibition [3] was 6%, the inhibition [4] was 88% and the inhibition [5] was 65%. For the same compound, the inhibition [6] was 5%, the inhibition [7] was 86% and the inhibition [8] was -5%. For the same compound, the inhibition [9] was 1%, the inhibition [10] was -8% and the inhibition [11] was 28%. For the same compound, the inhibition [12] was 15%, the inhibition [13] was 17% and the inhibition [14] was 11%. For the same compound, the inhibition [15] was 0%, the inhibition [16] was 34% and the inhibition [17] was 79%. It also gave an inhibition [18] of 22% and an inhibition [19] of -3%.
